From ChEMBL document CHEMBL1165950, “Design and synthesis of new potent anticancer pyrazoles with high FLT3 kinase inhibitory selectivity” (Bioorg Med Chem, 2010)

Experiments:
Format in all cases: functional
CCRF-CEM = assay: Cytotoxicity against human CCRF-CEM cells assessed as cell growth at 100 nM after 48 hrs by sulforhodamine B assay; conditions: read-out: Activity
Method in brief: (§1)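 NCI-60 five-dose screen. Cells were grown in RPMI 1640 with 5% FBS and 2 mM L-glutamine, plated at 5000–40,000 cells/well and preincubated for 24 h. Time-zero plates were TCA-fixed. DMSO-solubilized drug was added at five concentrations (10-fold or ½-log serial dilutions) for 48 h at 37 °C, 5% CO2. Cells were TCA-fixed, stained with 0.4% SRB and read at 515 nm. Percent growth used time-zero, control and test absorbances.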

DU-145 = assay: Cytotoxicity against human DU145 cells assessed as cell growth at 10 uM; conditions: read-out: Activity
Method in brief: (§2)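 Single-dose NCI-60 screen at 10 µM. Cells were grown in RPMI 1640 with 5% FBS and 2 mM L-glutamine, then treated for 48 h at 37 °C. Protein was measured by SRB staining with absorbance at 515 nm. Percentage growth was recorded, and inhibition percentage was calculated as 100 minus growth percentage.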

SF-539 = assay: Cytotoxicity against human SF539 cells assessed as cell growth at 0.01 uM after 48 hrs by sulforhodamine B assay; conditions: SF-539, 48 h, read-out: Activity
[1] = Cytotoxicity against human Hs 578T cells assessed as cell growth at 1 uM after 48 hrs by sulforhodamine B assay; conditions: read-out: Activity
OVCAR-4 = assay: Cytotoxicity against human OVCAR4 cells assessed as cell growth at 10 uM; conditions: read-out: Activity
Method in brief: (§3)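 NCI-60 screen: cells grown in RPMI 1640 with 5% FBS and 2 mM L-glutamine, plated at 5000–40,000 cells/well according to doubling time, and preincubated 24 h at 37 °C, 5% CO2. The single 10 µM dose (DMSO stock) was added, then incubated 48 h. Cells were TCA-fixed and stained with 0.4% SRB, read at 515 nm, and growth % calculated against time-zero and control plates.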

OVCAR-3 = assay: Cytotoxicity against human OVCAR-3 cells assessed as cell growth at 1 uM after 48 hrs by sulforhodamine B assay; conditions: OVCAR-3, 48 h, read-out: Activity
HOP-92 = assay: Cytotoxicity against human HOP92 cells assessed as cell growth at 1 uM after 48 hrs by sulforhodamine B assay; conditions: HOP-92, 48 h, read-out: Activity
A498 = assay: Cytotoxicity against human A498 cells assessed as cell growth at 10 uM after 48 hrs by sulforhodamine B assay; conditions: A498, 48 h, read-out: Activity; method in brief: as §1
SK-MEL-28 = assay: Cytotoxicity against human SK-MEL-28 cells assessed as cell growth at 10 uM; conditions: read-out: Activity; method in brief: as §3
KM12 = assay: Cytotoxicity against human KM12 cells assessed as cell growth at 0.001 uM after 48 hrs by sulforhodamine B assay; conditions: KM12, 48 h, read-out: Activity
NCI-H522 [2] = assay: Cytotoxicity against human NCI-H522 cells assessed as cell growth at 10 uM after 48 hrs by sulforhodamine B assay; conditions: NCI-H522, 48 h, read-out: Activity
SNB-75 [3] = assay: Cytotoxicity against human SNB75 cells assessed as cell growth at 1 uM after 48 hrs by sulforhodamine B assay; conditions: SNB-75, 48 h, read-out: Activity
COLO 205 = assay: Cytotoxicity against human COLO205 cells assessed as cell growth at 0.01 uM after 48 hrs by sulforhodamine B assay; conditions: COLO 205, 48 h, read-out: Activity; method in brief: as §1
UACC-257 = assay: Growth inhibition of human UACC257 cells after 48 hrs by sulforhodamine B assay; conditions: UACC-257, 48 h
Method in brief: (§4)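 NCI 60-cell screen, five-dose mode. Cells grown in RPMI 1640 with 5% FBS and 2 mM L-glutamine and plated at 5000-40,000 cells/well according to doubling time. After 24 h preincubation, a Tz plate was TCA-fixed. Five concentrations (10-fold or 1/2 log dilutions) were applied for 48 h at 37 °C. SRB staining read at 515 nm. IC50 taken from [(Ti-Tz)/(C-Tz)]×100 = 50.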

786-0 = assay: Cytotoxicity against human 786-0 cells assessed as cell growth at 10 uM; conditions: read-out: Activity; method in brief: as §2
NCI-H522 [4] = assay: Cytotoxicity against human NCI-H522 cells assessed as cell growth at 0.001 uM after 48 hrs by sulforhodamine B assay; conditions: NCI-H522, 48 h, read-out: Activity
HCT-116 = assay: Cytotoxicity against human HCT116 cells assessed as cell growth at 0.01 uM after 48 hrs by sulforhodamine B assay; conditions: HCT-116, 48 h, read-out: Activity
T47D = assay: Cytotoxicity against human T47D cells assessed as cell growth at 0.01 uM after 48 hrs by sulforhodamine B assay; conditions: read-out: Activity
HT-29 = assay: Cytotoxicity against human HT-29 cells assessed as cell growth at 0.001 uM after 48 hrs by sulforhodamine B assay; conditions: HT-29, 48 h, read-out: Activity
HL-60(TB) = assay: Cytotoxicity against human HL-60(TB) cells assessed as cell growth at 1 uM after 48 hrs by sulforhodamine B assay; conditions: HL-60, 48 h, read-out: Activity
Method in brief: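 NCI 60-cell panel. Cells are grown in RPMI 1640 with 5% FBS and 2 mM L-glutamine, seeded at 5000–40,000 cells/well according to doubling time, and preincubated 24 h. Time-zero plates are TCA-fixed. Compound from DMSO stock is given at five 10-fold or 1/2-log concentrations for 48 h at 37 °C, 5% CO2. Suspension cells are fixed with 80% TCA (final 16%) and SRB-stained, with absorbance at 515 nm. Percent growth is derived from Tz, control and test readings.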

[5] = Cytotoxicity against human Hs 578T cells assessed as cell growth at 100 nM after 48 hrs by sulforhodamine B assay; conditions: read-out: Activity
SNB-75 [6] = assay: Cytotoxicity against human SNB75 cells assessed as cell growth at 10 uM; conditions: read-out: Activity; method in brief: as §3
SF-268 = assay: Growth inhibition of human SF268 cells after 48 hrs by sulforhodamine B assay; conditions: SF-268, 48 h; method in brief: as §4
UO-31 = assay: Cytotoxicity against human UO31 cells assessed as cell growth at 1 uM after 48 hrs by sulforhodamine B assay; conditions: UO-31, 48 h, read-out: Activity
SN12C = assay: Cytotoxicity against human SN12C cells assessed as cell growth at 0.01 uM after 48 hrs by sulforhodamine B assay; conditions: read-out: Activity
A549 = assay: Cytotoxicity against human A549 cells assessed as cell growth at 10 uM; conditions: read-out: Activity; method in brief: as §2
IGROV-1 = assay: Cytotoxicity against human IGROV1 cells assessed as cell growth at 10 uM after 48 hrs by sulforhodamine B assay; conditions: IGROV-1, 48 h, read-out: Activity
BT-549 = assay: Cytotoxicity against human BT549 cells assessed as cell growth at 100 nM after 48 hrs by sulforhodamine B assay; conditions: BT-549, 48 h, read-out: Activity; method in brief: as §1
OVCAR-5 = assay: Growth inhibition of human OVCAR5 cells after 48 hrs by sulforhodamine B assay; conditions: OVCAR-5, 48 h; method in brief: as §4
[7] = read-out: LC50 (the source's name)

COc1cc(C)cc(-c2nn(CC#N)cc2-c2ccc(-c3cccc(C(C)=O)c3)nc2)c1
growth at 0.1 µM (CCRF-CEM): 77%
growth at 10 µM (DU-145): 39%
growth at 0.01 µM (SF-539): 89%
growth at 1 µM [1]: -43%
growth at 10 µM (OVCAR-4): 31.7%
growth at 1 µM (OVCAR-3): -61%
growth at 1 µM (HOP-92): -4%
growth at 10 µM (A498): -55%
growth at 10 µM (SK-MEL-28): 44.7%
growth at 0.001 µM (KM12): 99%
growth at 10 µM (NCI-H522 [2]): -40%
growth at 1 µM (SNB-75 [3]): -20%
growth at 0.01 µM (COLO 205): 100%
GI50 (UACC-257): 3.61 µM
TGI (UACC-257): > 100 µM
CC50 (UACC-257; [7]): > 100 µM
growth at 10 µM (786-0): 18%
growth at 0.001 µM (NCI-H522 [4]): 85%
growth at 0.01 µM (HCT-116): 93%
growth at 0.01 µM (T47D): 93%
growth at 0.001 µM (HT-29): 95%
growth at 1 µM (HL-60(TB)): 2%
growth at 0.1 µM [5]: 61%
growth at 10 µM (SNB-75 [6]): -23.9%
GI50 (SF-268): 4.07 µM
TGI (SF-268): 81.4 µM
CC50 (SF-268; [7]): > 100 µM
growth at 1 µM (UO-31): 21%
growth at 0.01 µM (SN12C): 88%
growth at 10 µM (A549): 38.8%
growth at 10 µM (IGROV-1): -40%
growth at 0.1 µM (BT-549): 85%
GI50 (OVCAR-5): 2.43 µM
TGI (OVCAR-5): 33.9 µM
CC50 (OVCAR-5; [7]): > 100 µM
